Experimental data collected from several papers.
Lines come from different studies, so protocols differ.
Read-out: metabolic stability
Host: human
Sample: liver microsomes

SMILES	setting	microsomal CLint [µL/min/mg]
O=C(C1CCSCC1)N1CC(=O)N2CCc3ccccc3[C@@H]2C1	0.1 µM, pH 7.4	28
COc1cccc(-c2nc3ccccn3c2Nc2ccc(F)cc2)n1	3 µM, pH 7.4	137
N#CC1CCCN(c2nc(-c3ccccn3)nc3ccccc23)C1 (centres unmarked)	–	48
Cc1cnnc(Nc2ccnc3ccc(-c4ccc(S(=O)(=O)N5CCOCC5)cc4)cc23)c1	–	126
CC(C)CCN(c1ccc(F)cc1)c1c(-c2ccccn2)nc2ccccn12	3 µM, pH 7.4	110
Cc1noc(C)c1Nc1ccnc2ccc(-c3ccc(S(=O)(=O)N4CCOCC4)cc3)cc12	–	78.2
COc1cc2[nH]c(C)c(-c3ccc(C)cc3)c(=O)c2cc1Cl	1 µM	21
Fc1ccc(Nc2nc(-c3ccccn3)nc3ccccc23)cc1	–	67
Fc1ccc(Nc2c(-c3cc(Cl)ccn3)nc3ccccn23)cc1	3 µM, pH 7.4	160
COc1ccccc1-c1nc(N2CCC(c3ccccn3)C2)c2ccccc2n1 (centres unmarked)	–	69
Cc1cc(Nc2ccc(S(F)(F)(F)(F)F)cc2)n2nc(C(C)(F)F)nc2n1	1 µM, pH 7.4	< 6
Oc1cccc(-c2nc(N3CCC(c4ccccn4)C3)c3ccccc3n2)c1 (centres unmarked)	–	165
COc1ccc(-c2c(C)[nH]c3cc(OC)c(Cl)cc3c2=O)cc1	1 µM	< 7
Cn1ccnc1CNc1nc(-c2ccccn2)nc2ccccc12	–	24
COc1ccnc(-c2nc3ccccn3c2Nc2ccc(F)cc2)c1	3 µM, pH 7.4	120
c1ccc(-c2nc(N3CCN(c4ccccn4)CC3)c3ccccc3n2)nc1	–	79
CN(C)C(=N)N=C(N)N	–	1.5
N#CC1CCN(c2nc(-c3ccccn3)nc3ccccc23)CC1	–	45
COc1ccc(-c2nc3ccccn3c2N(C)c2ccc(F)cc2)nc1	3 µM, pH 7.4	93
c1ccc(-c2nc(NCCn3ccnc3)c3ccccc3n2)nc1	–	36
COc1ccnc(-c2nc3ccccn3c2N(C)c2ccc(F)cc2)c1	3 µM, pH 7.4	210
O=S(=O)(c1ccc(-c2ccc3nccc(Nc4ccc5[nH]nnc5c4)c3c2)cc1)N1CCOCC1	–	52
COc1cc2[nH]c(C)c(-c3ccc(S(=O)(=O)N(C)C)cc3)c(=O)c2cc1Cl	1 µM	17
O=S(=O)(c1ccc(-c2ccc3nccc(Nc4cnccn4)c3c2)cc1)N1CCOCC1	–	115
C[C@H](C(=O)NC1Cc2ccccc2C1)c1ccccc1	1 µM, 1 h	15
COc1cc2[nH]c(C)c(-c3ccc(N(C)C)cc3)c(=O)c2cc1Cl	1 µM	15
